Activity calls are given as the source filed them. The calls are words filed in the database; no cut-off is given here.
Experiments:
Format in all cases: functional, cell-based
[1] = test system: A549; assay: Cytotoxicity against human A549 cells assessed as reduction in cell viability after 48 hrs by MTT assay; conditions: for IC50: A549, 48 h
Procedure, shortened: (§1)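 Cells kept in DMEM with 10% FBS, glutamine, HEPES and antibiotics at 37°C, 5% CO2. Seeded at 1×10⁴ cells/well and grown 48 h to 75% confluence, then exposed to serially diluted compounds for 48 h. MTT added for 4 h at 37 °C, formazan dissolved in DMSO, OD read at 620 nm. Viability is given as % of control OD, and IC50 is read from the viability-versus-concentration plot. Three independent experiments in triplicate.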

[2] = test system: MCF7; assay: Cytotoxicity against human MCF7 cells assessed as reduction in cell viability after 48 hrs by MTT assay; conditions: for IC50: MCF7, 48 h; procedure, shortened: as §1
[3] = test system: A549; assay: Induction of apoptosis in human A549 cells assessed as nuclear fragmentation after 24 hrs by DAPI-staining based fluorescence microscopic analysis
Procedure, shortened: (§2)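 Cells were grown on glass coverslips, treated for 24 h, fixed, and permeabilised with 0.2% Triton X-100 for 10 min at room temperature. They were then stained with DAPI for 3 min and examined by fluorescence microscopy for condensed chromatin and nuclear fragmentation. Untreated cells served as control.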

[4] = test system: MCF7; assay: Induction of morphological changes in human MCF7 cells assessed as cell shrinkage after 24 hrs by phase contrast microscopy
[5] = test system: MCF7; assay: Induction of apoptosis in human MCF7 cells assessed as chromatin condensation after 24 hrs by AO/EB-dual staining based fluorescent microscopic analysis
Procedure, shortened: (§3)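 Treated cells were collected, washed in PBS (pH 7.2), and stained with an AO/EtBr mixture (1:1; […] each in water) for 2 min. They were then washed twice with PBS and viewed by fluorescence microscopy at 400× with a 480 nm excitation filter. Green marks intact membranes; orange/red marks damaged membranes and condensed nuclei. Untreated cells served as control.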

[6] = test system: A549; assay: Induction of morphological changes in human A549 cells assessed as cell shrinkage after 24 hrs by phase contrast microscopy
[7] = test system: MCF7; assay: Induction of morphological changes in human MCF7 cells assessed as membrane blebbing after 24 hrs by phase contrast microscopy
[8] = test system: A549; assay: Induction of apoptosis in human A549 cells assessed as chromatin condensation after 24 hrs by AO/EB-dual staining based fluorescent microscopic analysis; procedure, shortened: as §3
[9] = test system: A549; assay: Induction of morphological changes in human A549 cells assessed as membrane blebbing after 24 hrs by phase contrast microscopy
[10] = test system: A549; assay: Induction of morphological changes in human A549 cells assessed as formation of floating cells after 24 hrs by phase contrast microscopy
[11] = test system: MCF7; assay: Induction of morphological changes in human MCF7 cells assessed as formation of floating cells after 24 hrs by phase contrast microscopy
[12] = test system: MCF7; assay: Induction of apoptosis in human MCF7 cells assessed as nuclear fragmentation after 24 hrs by DAPI-staining based fluorescence microscopic analysis; procedure, shortened: as §2

Row | Compound | Activity [1] | IC50 [1] [µM] | Activity [2] | IC50 [2] [µM] | Activity [3] | Activity [4] | Activity [5] | Activity [6] | Activity [7] | Activity [8] | Activity [9] | Activity [10] | Activity [11] | Activity [12]
1 | COc1ccc(-c2nc(N)nc3c2ccc2c4ccccc4[nH]c23)cc1Br | Dose-dependent effect | 29 | Dose-dependent effect | 26 |  |  |  |  |  |  |  |  |  | 
2 | COc1ccc(-c2nc(N)nc3c2ccc2c4cc(Cl)ccc4[nH]c23)cc1Br | Dose-dependent effect | 25 | Dose-dependent effect | 20 | inactive | Dose-dependent effect | Active | Dose-dependent effect | Dose-dependent effect | Active | Dose-dependent effect | Dose-dependent effect | Dose-dependent effect | 
3 | COc1ccc(-c2onc3c2CCc2c-3[nH]c3ccc(C)cc23)cc1Br | Dose-dependent effect | 28 | Dose-dependent effect | 21 | Active | Dose-dependent effect | inactive | Dose-dependent effect | Dose-dependent effect | Active | Dose-dependent effect | Dose-dependent effect | Dose-dependent effect | Active
4 | COc1ccc(-c2nc(N)nc3c2ccc2c4cc(C)ccc4[nH]c23)cc1Br | Dose-dependent effect | 24 | Dose-dependent effect | 22 | Active | Dose-dependent effect | inactive | Dose-dependent effect | Dose-dependent effect |  | Dose-dependent effect | Dose-dependent effect | Dose-dependent effect | Active
5 | COc1ccc(-c2nc(N)nc3c2ccc2c4cccc(C)c4[nH]c23)cc1Br | Dose-dependent effect | 31 | Dose-dependent effect | 28 |  |  |  |  |  |  |  |  |  | 
6 | CCOc1nc2c(c(-c3ccc(OC)c(Br)c3)c1C#N)CCc1c-2[nH]c2c(C)cccc12 | Dose-dependent effect | 39 | Dose-dependent effect | 36 |  |  |  |  |  |  |  |  |  | 
7 | CCOc1nc2c(c(-c3ccc(OC)c(Br)c3)c1C#N)CCc1c-2[nH]c2ccccc12 | Dose-dependent effect | 37 | Dose-dependent effect | 35 |  |  |  |  |  |  |  |  |  | 
8 | CCOc1nc2c(c(-c3ccc(OC)c(Br)c3)c1C#N)CCc1c-2[nH]c2ccc(C)cc12 | Dose-dependent effect | 29 | Dose-dependent effect | 25 |  | Dose-dependent effect | inactive | Dose-dependent effect | Dose-dependent effect | Active | Dose-dependent effect | Dose-dependent effect | Dose-dependent effect | Active
9 | COc1ccc(-c2onc3c2CCc2c-3[nH]c3c(C)cccc23)cc1Br | Dose-dependent effect | 35 | Dose-dependent effect | 32 |  |  |  |  |  |  |  |  |  | 
10 | CCOc1nc2c(c(-c3ccc(OC)c(Br)c3)c1C#N)CCc1c-2[nH]c2ccc(Cl)cc12 | Dose-dependent effect | 32 | Dose-dependent effect | 25 | inactive | Dose-dependent effect | Active | Dose-dependent effect | Dose-dependent effect |  | Dose-dependent effect | Dose-dependent effect | Dose-dependent effect | 
11 | COc1ccc(-c2onc3c2CCc2c-3[nH]c3ccccc23)cc1Br | Dose-dependent effect | 33 | Dose-dependent effect | 31 |  |  |  |  |  |  |  |  |  | 

Reference: ChEMBL document CHEMBL4004855, “Synthesis of hetero annulated isoxazolo-, pyrido- and pyrimido carbazoles: Screened for in vitro antitumor activity and structure activity relationships, a novel 2-amino-4-(3'-bromo-4'-methoxyphenyl)-8-chloro-11H-pyrimido[4,5-a]carbazole as an antitumor agent” (Eur J Med Chem, 2017)
